ChEMBL document CHEMBL3576809, “Thiasporines A-C, thiazine and thiazole derivatives from a marine-derived Actinomycetospora chlora” (J Nat Prod, 2015)
pIC50: −log10 of the molar value. Activity calls are given as the source filed them. The calls are words filed in the database; no cut-off is given here.

What was measured:
Format in all cases: functional, cell-based
[1] = system: NCI-H2122; assay: Cytotoxicity against human NCI-H2122 cells assessed as cell viability after 96 hrs by Cell Titer Glo assay; settings: NCI-H2122, 96 h
How it was run: (§1)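 NSCLC lines were kept in RPMI/L-glutamine with penicillin, streptomycin and 5% FBS (37 °C, 5% CO2) and seeded in 384-well plates overnight. DMSO-dissolved compounds were added (final DMSO 0.5%) and incubated 96 h. Viability was read as CellTiter-Glo luminescence after 10 min at room temperature and normalized to untreated cell-plus-DMSO wells.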

[2] = system: HCC366; assay: Cytotoxicity against human HCC366 cells assessed as cell viability up to 24 uM after 96 hrs by Cell Titer Glo assay; how it was run: as §1
[3] = system: A549; assay: Cytotoxicity against human A549 cells assessed as cell viability up to 24 uM after 96 hrs by Cell Titer Glo assay; how it was run: as §1
[4] = system: HCC44; assay: Cytotoxicity against human HCC44 cells assessed as cell viability up to 24 uM after 96 hrs by Cell Titer Glo assay; how it was run: as §1
[5] = system: NCI-H2122; assay: Cytotoxicity against human NCI-H2122 cells assessed as cell viability at 0.001 to 50 uM after 96 hrs by Cell Titer Glo assay
How it was run: (§2)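 Cells grown in RPMI/L-glutamine with 1000 U/mL penicillin, 1 mg/mL streptomycin and 5% FBS at 37 °C, 5% CO2, then plated in 384-well plates overnight. Compounds in DMSO were added at final 50 μM to 1 nM (0.5% DMSO final) for 96 h. CellTiter-Glo (1:2 in medium) was added, 10 min at room temperature, and luminescence normalized to DMSO-only wells.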

[6] = system: HCC366; assay: Cytotoxicity against human HCC366 cells assessed as cell viability at 0.001 to 50 uM after 96 hrs by Cell Titer Glo assay; how it was run: as §2
[7] = system: A549; assay: Cytotoxicity against human A549 cells assessed as cell viability at 0.001 to 50 uM after 96 hrs by Cell Titer Glo assay; how it was run: as §2
[8] = system: HCC44; assay: Cytotoxicity against human HCC44 cells assessed as cell viability at 0.001 to 50 uM after 96 hrs by Cell Titer Glo assay; how it was run: as §2

| SMILES | pIC50 [1] | Activity [2] | Activity [3] | Activity [4] | Activity [5] | Activity [6] | Activity [7] | Activity [8] |
| --- | --- | --- | --- | --- | --- | --- | --- | --- |
| Nc1ccccc1-c1nc(=O)c(O)cs1 | 5.27 | inactive | inactive | inactive |  |  |  |  |
| CNc1ccccc1-c1nc(C(=O)OC)cs1 |  |  |  |  | inactive | inactive | inactive | inactive |
| CNc1ccccc1-c1nc(C(=O)O)cs1 |  |  |  |  | inactive | inactive | inactive | inactive |
